The text below walks through data of ChEMBL document CHEMBL4325878, “SAR of a new antischistosomal urea carboxylic acid” (Bioorg Med Chem Lett, 2018).

In general, ED50 refers to the dose that gives a 50% effect, or the effect in half of the subjects. By LC50 is commonly meant the concentration that kills 50% of the test population.

The nature of data set [1]: Kinetic solubility of compound in pH 6.5 phosphate buffer at 10 mg/ml by nephelometry. The class given is physicochemical. Conditions: read-out: Kinetic_solubility. Summed up: (§1)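 DMSO solutions of compound spiked into pH 6.5 phosphate buffer or 0.01 M HCl (approx. pH 2.0); nephelometry read-out, reported as a solubility concentration range.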
For data set [2], the system named is Schistosoma mansoni. Nature of the data set: Antischistosomal activity against newly transformed Schistosoma mansoni cercariae at 10 uM after 72 hrs by microscopic analysis. The class given is functional, organism-based. Summed up: (§2)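 Newly transformed schistosomula and cultured adult S. mansoni were exposed in vitro to compound at 10 μM.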
In data set [3] the test system is Schistosoma mansoni. Kind of data set: Antischistosomal activity against adult stage of Schistosoma mansoni cercariae at 10 uM after 72 hrs by microscopic analysis. Type of data set: functional, organism-based. A digest of the protocol:
as §2

Data set [4] has as its system Schistosoma mansoni. Kind of data set: Antischistosomal activity against Schistosoma mansoni cercariae infected in NMRI mouse assessed as worm burden reduction at 100 mg/kg, po administered as single dose on day 49 of post infection and measured on day 21 of post treatment relative to control. Type of data set: functional. Further details: scale not given: the % may be the effect or the level left. A digest of the protocol:
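Single 100 mg/kg oral dose given to S. mansoni-infected mice; in vivo activity read as worm burden reduction versus an untreated control group, with statistical comparison to control.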

Data set [5] in a line: Intrinsic clearance in human liver microsomes assessed per mg protein after 60 mins in presence of NADPH. Type of data set: ADME, Microsome. The settings on record: 1 h. Summed up:
(§3)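 In vitro intrinsic clearance determined in human and in mouse liver microsomes. Control incubations run without NADPH co-factor; parameters were not derived where compound was lost in those co-factor-free controls.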

The next data set has as its system L6. Nature of the data set: Cytotoxicity against rat L6 cells up to 200 uM. The class given is cell-based. A digest of the protocol:
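Growth inhibition of rat L6 myoblasts was used as the host-cell cytotoxicity measure, testing compound at concentrations up to 200 μM.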

Data set [6] can be described thus: Intrinsic clearance in mouse liver microsomes assessed per mg protein after 60 mins in presence of NADPH. Type of data set: ADME, Microsome. The settings on record: 1 h. Summed up:
as §3

Data set [7] is described as follows: Kinetic solubility of compound in 0.01 M HCL at 10 mg/ml at pH 2 by nephelometry. The class given is physicochemical. The settings on record: read-out: Kinetic_solubility. Summed up:
as §1

For data set [8], the system named is Schistosoma mansoni. Nature of the data set: Antischistosomal activity against adult stage of Schistosoma mansoni infected in NMRI nude mouse administered as single oral dose on day 49 of post infection. The settings on record: 1176 h. The class given is functional.
Data set [9] deals with Schistosoma mansoni. Kind of data set: Antischistosomal activity against adult stage of Schistosoma mansoni cercariae after 72 hrs by microscopic analysis. The class given is functional.

Values after ≈ are worked out from the molar mass of the structure shown. Active and inactive are the calls of the source. The rule behind the calls is not given here.

As for `O=C(O)CNC(=O)Nc1ccc(F)c(C(F)(F)F)c1`, the solubility kinetic in data set [1] and in [7] was greater than 100 µg/mL in each case. For the same compound, the result in the data set with Schistosoma mansoni [2] and with Schistosoma mansoni [3] was inactive. The Activity in the data set with Schistosoma mansoni [4] is 49%; in the data set on L6, “Non-Toxic”. Also, the microsomal intrinsic clearance in [5] and in data set [6] was less than 7 µL/min in each case.
For the compound `CC(C)(NC(=O)Nc1ccccc1)C(=O)O`, the solubility kinetic in data set [1] was 50 to 100 µg/mL (≈ 225 to 450 µM); in data set [7] it was greater than 100 µg/mL. In addition, the outcome in the data set with Schistosoma mansoni [2] and with Schistosoma mansoni [3] was inactive. Further, the figures for the Activity in the data set with Schistosoma mansoni [4] and with L6 were 20% and “Non-Toxic”, respectively. Also, the microsomal intrinsic clearance in data set [5] and in data set [6] was less than 7 µL/min in each case.
Regarding `CCOC(=O)C(C)(C)NC(=O)Nc1ccc(F)c(C(F)(F)F)c1`, the solubility kinetic in data set [1] and in data set [7] was 3.1 to 6.3 µg/mL (≈ 9.22 to 18.7 µM) throughout. The result with Schistosoma mansoni [2] and in the data set on Schistosoma mansoni [3] was inactive. For the same compound, the Activity in the data set on Schistosoma mansoni [4] is 70%; with L6, “Non-Toxic”.
`CC1(C)NC(=O)N(c2ccc(F)c(C(F)(F)F)c2)C1=O`: the 50% effect level in the data set with Schistosoma mansoni [8] (ED50) was put at a dose of 172 mg/kg.
As to `O=C(C1CCCCC1)N1CC(=O)N2CCc3ccccc3C2C1` (stereo not given) [PRAZIQUANTEL], in the data set on Schistosoma mansoni [9], the LC50 worked out at 77 nM. The Activity in the data set with Schistosoma mansoni [4] came to 15%.
As to `CC(C)(NC(=O)Cc1ccc(F)c(C(F)(F)F)c1)C(=O)O`, the solubility kinetic in data set [1] was in the range of 25 to 50 µg/mL (≈ 81.4 to 163 µM); in data set [7], 50 to 100 µg/mL (≈ 163 to 325 µM). Moreover, the outcome with Schistosoma mansoni [2] and in the data set with Schistosoma mansoni [3] was inactive. For the same compound, the Activity with Schistosoma mansoni [4] is 0%; in the data set on L6 it was “Non-Toxic”. For the same compound, the microsomal intrinsic clearance in [5] and in [6] was less than 7 µL/min each time.
`CC(C)(C(=O)O)n1c(=O)[nH]c2cc(C(F)(F)F)c(F)cc21`: the solubility kinetic in data set [1] is greater than 100 µg/mL; in data set [7], 50 to 100 µg/mL (≈ 163 to 327 µM). Moreover, the outcome in the data set with Schistosoma mansoni [2] and in the data set on Schistosoma mansoni [3] was inactive. Moreover, the Activity is recorded as 0% in the data set on Schistosoma mansoni [4] and “Non-Toxic” with L6. Also, the microsomal intrinsic clearance in [5] and in data set [6] was less than 7 µL/min each time.
Take `CC(C)(C(=O)O)N1CCCN(c2ccc(F)c(C(F)(F)F)c2)C1=O`: the solubility kinetic in data set [1] and in data set [7] was greater than 100 µg/mL in each case. In addition, the outcome in the data set with Schistosoma mansoni [2] and with Schistosoma mansoni [3] was inactive. For the same compound, the results for the Activity in the data set with Schistosoma mansoni [4] and in the data set on L6 were 14% and “Non-Toxic”, respectively. The microsomal intrinsic clearance in data set [5] and in [6] was less than 7 µL/min each time.
`O=C(Nc1ccc(F)c(C(F)(F)F)c1)NC1(C(=O)O)CC1`: the solubility kinetic in [1] and in [7] was greater than 100 µg/mL in each case. Further, the result with Schistosoma mansoni [2] and in the data set on Schistosoma mansoni [3] was inactive. The values for the Activity in the data set on Schistosoma mansoni [4] and with L6 were 4% and “Non-Toxic”, respectively. Besides, the microsomal intrinsic clearance in data set [5] and in [6] was less than 7 µL/min in each case.
For the compound `CC(C)(NC(=O)Nc1ccc(F)c(C(F)(F)F)c1)C(=O)O`, the solubility kinetic in data set [1] was greater than 100 µg/mL; in data set [7] it was 25 to 50 µg/mL (≈ 81.1 to 162 µM). The outcome in the data set with Schistosoma mansoni [2] and with Schistosoma mansoni [3] was inactive. For the same compound, the microsomal intrinsic clearance in data set [5] and in data set [6] was less than 7 µL/min throughout.
Consider `CC(C)(NC(=O)Nc1ccc(F)c(C(F)(F)F)c1)C(N)=O`, for which the solubility kinetic in [1] and in data set [7] was 50 to 100 µg/mL (≈ 163 to 325 µM) each time. Further, the outcome with Schistosoma mansoni [2] and in the data set on Schistosoma mansoni [3] was inactive. Besides, the Activity in the data set with Schistosoma mansoni [4] is reported as 38%; in the data set on L6, “Non-Toxic”. Further, the values for the microsomal intrinsic clearance in data set [5] and in data set [6] were 19 µL/min and 18 µL/min, respectively.
For the compound `O=C(Nc1ccc(F)c(C(F)(F)F)c1)NC1(C(=O)O)CCC1`, the solubility kinetic in data set [1] was greater than 100 µg/mL; in data set [7], 50 to 100 µg/mL (≈ 156 to 312 µM). For the same compound, the result with Schistosoma mansoni [2] and in the data set on Schistosoma mansoni [3] was inactive. Moreover, the Activity in the data set with Schistosoma mansoni [4] is 21%; in the data set with L6, “Non-Toxic”. The microsomal intrinsic clearance in data set [5] is 7 µL/min; in data set [6] it was less than 7 µL/min.
With `CC(C)(CC(=O)Nc1ccc(F)c(C(F)(F)F)c1)C(=O)O`, the solubility kinetic in data set [1] and in [7] was 25 to 50 µg/mL (≈ 81.4 to 163 µM) in each case. Moreover, the outcome in the data set on Schistosoma mansoni [2] and with Schistosoma mansoni [3] was inactive. Besides, the Activity with Schistosoma mansoni [4] is on record as 42%; in the data set on L6, “Non-Toxic”. In addition, the microsomal intrinsic clearance in data set [5] and in data set [6] was less than 7 µL/min in each case.
Consider `CC(C)(C(=O)O)N1Cc2cc(F)c(C(F)(F)F)cc2NC1=O`, for which the values for the solubility kinetic in [1] and in [7] were greater than 100 µg/mL and 50 to 100 µg/mL (≈ 156 to 312 µM), respectively. Also, the outcome with Schistosoma mansoni [2] and in the data set with Schistosoma mansoni [3] was inactive. Moreover, the Activity was 0% in the data set on Schistosoma mansoni [4] and “Non-Toxic” with L6. Moreover, the microsomal intrinsic clearance in data set [5] and in data set [6] was less than 7 µL/min each time.
